From PMC8026699 (Cancer research, 2021)

How the values were obtained:
[1] = target: T1, recombinant human ACSS1 (Homo sapiens, UniProt Q9NUB1); test: TranScreener AMP biochemical assay of ACSS1 activity; conditions: regardless of the substrate (acetate or propionate)
T1 sequence (Q9NUB1 38-689): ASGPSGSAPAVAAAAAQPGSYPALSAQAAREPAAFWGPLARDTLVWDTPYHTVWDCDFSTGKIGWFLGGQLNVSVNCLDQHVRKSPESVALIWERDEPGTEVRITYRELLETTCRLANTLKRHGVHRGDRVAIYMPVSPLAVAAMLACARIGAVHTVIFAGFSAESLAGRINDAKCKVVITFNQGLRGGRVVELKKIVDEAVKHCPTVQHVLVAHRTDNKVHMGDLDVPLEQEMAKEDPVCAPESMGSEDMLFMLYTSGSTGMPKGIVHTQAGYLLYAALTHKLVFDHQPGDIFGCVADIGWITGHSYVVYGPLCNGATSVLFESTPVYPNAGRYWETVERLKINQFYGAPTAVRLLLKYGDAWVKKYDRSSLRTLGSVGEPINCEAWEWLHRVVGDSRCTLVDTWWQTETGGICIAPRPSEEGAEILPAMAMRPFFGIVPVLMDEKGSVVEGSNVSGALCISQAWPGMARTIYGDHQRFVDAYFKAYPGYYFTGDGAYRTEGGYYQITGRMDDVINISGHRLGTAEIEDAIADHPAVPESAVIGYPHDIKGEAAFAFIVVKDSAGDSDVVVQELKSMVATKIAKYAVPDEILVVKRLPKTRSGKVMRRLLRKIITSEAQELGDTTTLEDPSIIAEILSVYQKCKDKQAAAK
Summary of the method: (§1)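 Test compound was serially diluted in DMSO and added to ACSS1 (2 nM) or ACSS3 (25 nM). Acetate reaction: HEPES pH 7.4 buffer with 140 mM NaCl; final 5 mM acetate, 50 μM ATP, 5 μM CoA. Propionate reaction: HEPES/KCl/CHAPS buffer; final 5 mM propionate, 10 μM ATP, 100 μM CoA. Incubation 120 min, then AMP detected by terbium-antibody/tracer TR-FRET after 30 min. Percent inhibition was set against no-enzyme and DMSO controls.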

[2] = target: T2, recombinant human ACSS3 (Homo sapiens, UniProt Q9H6R3); test: TranScreener AMP biochemical assay of ACSS3 activity; conditions: regardless of the substrate (acetate or propionate)
T2 sequence (Q9H6R3 30-686): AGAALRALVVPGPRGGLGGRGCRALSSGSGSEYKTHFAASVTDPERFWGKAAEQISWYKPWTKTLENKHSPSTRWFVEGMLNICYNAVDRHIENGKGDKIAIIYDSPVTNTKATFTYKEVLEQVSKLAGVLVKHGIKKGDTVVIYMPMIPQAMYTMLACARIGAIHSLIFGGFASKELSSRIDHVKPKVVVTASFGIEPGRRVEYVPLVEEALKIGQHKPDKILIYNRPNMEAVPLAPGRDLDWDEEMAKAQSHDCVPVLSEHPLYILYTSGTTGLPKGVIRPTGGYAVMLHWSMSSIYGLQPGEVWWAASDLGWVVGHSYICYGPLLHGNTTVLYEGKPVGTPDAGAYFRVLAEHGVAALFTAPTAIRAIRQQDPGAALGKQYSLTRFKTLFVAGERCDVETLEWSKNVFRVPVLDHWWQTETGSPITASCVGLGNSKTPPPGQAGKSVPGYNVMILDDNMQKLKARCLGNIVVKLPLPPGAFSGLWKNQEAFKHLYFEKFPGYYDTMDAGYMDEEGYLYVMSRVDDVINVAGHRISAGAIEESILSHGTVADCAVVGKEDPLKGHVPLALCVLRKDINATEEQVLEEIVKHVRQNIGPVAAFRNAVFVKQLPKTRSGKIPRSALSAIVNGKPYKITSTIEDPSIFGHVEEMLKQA
Summary of the method: as §1

[3] = Water solubility in PBS; assay type: physicochemical; conditions: PBS buffer pH 7.4, room temperature
Summary of the method: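 10 mg test compound in 1 mL PBS pH 7.4, sonicated 30 min, vortexed 30 min at low speed, then left 16–24 h at room temperature. Filtered (0.22 μm) and 10-fold serially diluted in triplicate in ACN:water (1:1). Internal standard added; LC-MS/MS quantitation against a five-standard calibration curve.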

[4] = system: MDA-MB-468 cells; test: ERK phosphorylation immunoblot in MDA-MB-468 cells; assay type: cell-based, human
[5] = system: BT474 cells; test: ERK phosphorylation immunoblot in BT474 cells; assay type: cell-based, human
[6] = system: SKBr3 cells; test: ERK phosphorylation immunoblot in SKBr3 cells; assay type: cell-based, human

| SMILES | inhibitory activity towards ACSS1 [1] | inhibitory activity towards ACSS3 [2] | aqueous solubility [3] | phosphorylation of ERK [4] | phosphorylation of ERK [5] | phosphorylation of ERK [6] |
| --- | --- | --- | --- | --- | --- | --- |
| COCCNC(=O)Nc1ccc2nc(-c3cccs3)c(-c3cccs3)nc2c1 [VY-3-249, 1-(2,3-di(thiophen-2-yl)quinoxalin-6-yl)-3-(2-methoxyethyl)urea, reference compound] | neither VY-3-249 nor VY-3-135 displayed any inhibitory activity | neither VY-3-249 nor VY-3-135 displayed any inhibitory activity | poorly soluble | – | – | – |
| CS(=O)(=O)CCNCc1ccc(-c2ccc3ncnc(Nc4ccc(OCc5cccc(F)c5)c(Cl)c4)c3c2)o1 [lapatinib] | – | – | – | decreases phosphorylation of ERK | decreases phosphorylation of ERK | decreases phosphorylation of ERK |
